Results taken from ChEMBL document CHEMBL3739352, “Anticonvulsant activity, crystal structures, and preliminary safety evaluation of N-trans-cinnamoyl derivatives of selected (un)modified aminoalkanols” (Eur J Med Chem, 2016).
Calls of active or inactive are those of the source. No cut-off for these calls is given here.

Tests used:
[1] = system: Salmonella typhimurium; experiment: Mutagenicity in Salmonella typhimurium TA98 assessed as mutagenic index at 1000 ug/plate by Ames test; assay type: toxicity, organism-based; conditions: salmonella enterica subsp. enterica serovar typhimurium
[2] = system: Mus musculus; experiment: Anticonvulsant activity in albino Carworth Farms No.1 mouse assessed as protection against maximal electroshock-induced seizures at 100 mg/kg, ip after 4 hrs; assay type: functional, organism-based
Method in brief: (§1)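 Mouse i.p. screen in Carworth Farms No.1 albino mice at 30, 100 or 300 mg/kg in 0.5% methylcellulose. Testing was at 0.5 and 4 h after injection, by maximal electroshock or by subcutaneous pentetrazol challenge. Scoring was number protected / number used.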

[3] = system: Mus musculus; experiment: Neurotoxicity in albino Carworth Farms No.1 mouse at 100 mg/kg, ip after 0.5 hrs by rotarod test; assay type: toxicity, organism-based; conditions: in vivo
Method in brief: (§2)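 Mice (albino Carworth Farms No.1) were dosed i.p. at 30, 100 or 300 mg/kg in 0.5% methylcellulose. They were tested 0.5 and 4 h later on a 1-inch knurled rod rotating at 6 rpm. Neurotoxicity was scored if a mouse could not stay on the rod for at least 1 min in each of three trials. Results are given as animals toxic/animals tested, with deaths noted.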

[4] = system: Mus musculus; experiment: Neurotoxicity in albino Carworth Farms No.1 mouse at 30 mg/kg, ip after 0.5 hrs by rotarod test; assay type: toxicity, organism-based; conditions: in vivo; method in brief: as §2
[5] = system: Salmonella typhimurium; experiment: Mutagenicity in Salmonella typhimurium TA98 assessed as mutagenic index at 500 ug/plate by Ames test; assay type: toxicity, organism-based; conditions: salmonella enterica subsp. enterica serovar typhimurium
[6] = system: Salmonella typhimurium; experiment: Mutagenicity in Salmonella typhimurium TA100 assessed as number of revertants at 500 ug/plate by Ames test (reference value: 77 +/-4); assay type: toxicity, organism-based; conditions: salmonella enterica subsp. enterica serovar typhimurium
Method in brief: (§3)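 Salmonella TA100 preincubation Ames assay: overnight-type 12 h broth culture at 37 °C, compound in DMSO at final 4–1000 per plate, top agar with trace histidine, glucose minimal agar, 48 h at 37 °C. Revertant colonies per plate were counted, with a DMSO negative control and a sodium azide positive control. Three independent repetitions were run.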

[7] = system: Salmonella typhimurium; experiment: Mutagenicity in Salmonella typhimurium TA100 assessed as number of revertants at 100 ug/plate by Ames test (reference value: 77 +/-4); assay type: toxicity, organism-based; conditions: salmonella enterica subsp. enterica serovar typhimurium; method in brief: as §3
[8] = system: Salmonella typhimurium; experiment: Mutagenicity in Salmonella typhimurium TA98 assessed as mutagenic index at 4 ug/plate by Ames test; assay type: toxicity, organism-based; conditions: salmonella enterica subsp. enterica serovar typhimurium
[9] = system: Salmonella typhimurium; experiment: Mutagenicity in Salmonella typhimurium TA98 assessed as number of revertants at 500 ug/plate by Ames test (reference value: 23 +/- 3); assay type: toxicity, organism-based; conditions: salmonella enterica subsp. enterica serovar typhimurium
[10] = system: Mus musculus; experiment: Anticonvulsant activity in albino Carworth Farms No.1 mouse assessed as protection against subcutaneous dosed pentetrazol-induced seizures at 100 mg/kg, ip after 0.5 hrs; assay type: functional, organism-based; method in brief: as §1
[11] = system: Salmonella typhimurium; experiment: Mutagenicity in Salmonella typhimurium TA98 assessed as number of revertants at 20 ug/plate by Ames test (reference value: 23 +/- 3); assay type: toxicity, organism-based; conditions: salmonella enterica subsp. enterica serovar typhimurium
[12] = system: Salmonella typhimurium; experiment: Mutagenicity in Salmonella typhimurium TA100 assessed as number of revertants at 4 ug/plate by Ames test (reference value: 77 +/-4); assay type: toxicity, organism-based; conditions: salmonella enterica subsp. enterica serovar typhimurium; method in brief: as §3
[13] = Lipophilicity of the compound at 1 mg/ml by RT-TLC analysis relative to 0% methanol; assay type: physicochemical; conditions: methanol/water
Method in brief: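 Reversed-phase TLC used methanol–water mobile phases of 95–65% methanol. Compounds were applied from 1 mg/mL methanol solutions after 1 h chamber saturation, with UV detection. RM = log(1/Rf − 1) was calculated at each methanol level and extrapolated linearly (RM = RM0 + bC) to 0% methanol to give RM0.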

[14] = system: Salmonella typhimurium; experiment: Mutagenicity in Salmonella typhimurium TA1535 assessed as number of revertants at 100 ug/plate by Ames test (reference value: 10 +/- 3); assay type: toxicity, organism-based; conditions: salmonella enterica subsp. enterica serovar typhimurium
[15] = system: Salmonella typhimurium; experiment: Mutagenicity in Salmonella typhimurium TA1535 assessed as number of revertants at 1000 ug/plate by Ames test (reference value: 10 +/- 3); assay type: toxicity, organism-based; conditions: salmonella enterica subsp. enterica serovar typhimurium
[16] = Lipophilicity of the compound using 65% methanol in water at 1 mg/ml by RT-TLC analysis; assay type: physicochemical; conditions: buffer
Method in brief: (§4)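 Reversed-phase TLC with a methanol–water mobile phase at the stated methanol content (v/v). Compounds were spotted from 1 mg/mL methanol solutions after 1 h chamber saturation and located under UV light. Rf was measured and RM = log(1/Rf − 1) calculated.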

[17] = system: Salmonella typhimurium; experiment: Mutagenicity in Salmonella typhimurium TA1535 assessed as mutagenic index at 1000 ug/plate by Ames test; assay type: toxicity, organism-based; conditions: salmonella enterica subsp. enterica serovar typhimurium
[18] = system: Salmonella typhimurium; experiment: Mutagenicity in Salmonella typhimurium TA1535 assessed as assessed as mutagenic index at 500 ug/plate by Ames test; assay type: toxicity, organism-based; conditions: salmonella enterica subsp. enterica serovar typhimurium
[19] = system: Mus musculus; experiment: Anticonvulsant activity in albino Carworth Farms No.1 mouse assessed as protection against maximal electroshock-induced seizures at 30 mg/kg, ip after 0.5 hrs; assay type: functional, organism-based; method in brief: as §1
[20] = system: Mus musculus; experiment: Anticonvulsant activity in albino Carworth Farms No.1 mouse assessed as protection against maximal electroshock-induced seizures at 30 mg/kg, ip after 4 hrs; assay type: functional, organism-based; method in brief: as §1
[21] = system: Salmonella typhimurium; experiment: Mutagenicity in Salmonella typhimurium TA100 assessed as number of revertants at 1000 ug/plate by Ames test (reference value: 77 +/-4); assay type: toxicity, organism-based; conditions: salmonella enterica subsp. enterica serovar typhimurium; method in brief: as §3
[22] = Lipophilicity of the compound using 90% methanol in water at 1 mg/ml by RT-TLC analysis; assay type: physicochemical; conditions: buffer; method in brief: as §4
[23] = system: Salmonella typhimurium; experiment: Mutagenicity in Salmonella typhimurium TA1535 assessed as number of revertants at 20 ug/plate by Ames test (reference value: 10 +/- 3); assay type: toxicity, organism-based; conditions: salmonella enterica subsp. enterica serovar typhimurium
[24] = system: Mus musculus; experiment: Anticonvulsant activity in albino Carworth Farms No.1 mouse assessed as protection against subcutaneous dosed pentetrazol-induced seizures at 30 mg/kg, ip after 4 hrs; assay type: functional, organism-based; method in brief: as §1
[25] = system: Salmonella typhimurium; experiment: Mutagenicity in Salmonella typhimurium TA98 assessed as number of revertants at 1000 ug/plate by Ames test (reference value: 23 +/- 3); assay type: toxicity, organism-based; conditions: salmonella enterica subsp. enterica serovar typhimurium
[26] = system: Salmonella typhimurium; experiment: Mutagenicity in Salmonella typhimurium TA98 assessed as number of revertants at 4 ug/plate by Ames test (reference value: 23 +/- 3); assay type: toxicity, organism-based; conditions: salmonella enterica subsp. enterica serovar typhimurium
[27] = Lipophilicity of the compound using 85% methanol in water at 1 mg/ml by RT-TLC analysis; assay type: physicochemical; conditions: buffer; method in brief: as §4
[28] = system: Salmonella typhimurium; experiment: Mutagenicity in Salmonella typhimurium TA1535 assessed as number of revertants at 500 ug/plate by Ames test (reference value: 10 +/- 3); assay type: toxicity, organism-based; conditions: salmonella enterica subsp. enterica serovar typhimurium
[29] = system: Salmonella typhimurium; experiment: Mutagenicity in Salmonella typhimurium TA100 assessed as number of revertants at 20 ug/plate by Ames test (reference value: 77 +/-4); assay type: toxicity, organism-based; conditions: salmonella enterica subsp. enterica serovar typhimurium; method in brief: as §3
[30] = system: Salmonella typhimurium; experiment: Mutagenicity in Salmonella typhimurium TA100 assessed as mutagenic index at 4 ug/plate by Ames test; assay type: toxicity, organism-based; conditions: salmonella enterica subsp. enterica serovar typhimurium
Method in brief: (§5)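 Ames preincubation test. Strain culture was grown 12 h at 37 °C in nutrient broth, then mixed with compound in DMSO (final 4, 20, 100, 500, 1000 per plate) and buffer in top agar with trace histidine. This was plated on glucose minimal agar for 48 h at 37 °C. Mutagenic index = revertants with compound / DMSO control revertants, from three independent repeats.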

[31] = system: Salmonella typhimurium; experiment: Mutagenicity in Salmonella typhimurium TA100 assessed as mutagenic index at 500 ug/plate by Ames test; assay type: toxicity, organism-based; conditions: salmonella enterica subsp. enterica serovar typhimurium; method in brief: as §5
[32] = system: Salmonella typhimurium; experiment: Mutagenicity in Salmonella typhimurium TA1535 assessed as assessed as mutagenic index at 20 ug/plate by Ames test; assay type: toxicity, organism-based; conditions: salmonella enterica subsp. enterica serovar typhimurium; method in brief: as §5
[33] = system: Mus musculus; experiment: Anticonvulsant activity in albino Carworth Farms No.1 mouse assessed as protection against maximal electroshock-induced seizures at 300 mg/kg, ip after 0.5 hrs; assay type: functional, organism-based; method in brief: as §1
[34] = system: Mus musculus; experiment: Neurotoxicity in albino Carworth Farms No.1 mouse at 300 mg/kg, ip after 4 hrs by rotarod test; assay type: toxicity, organism-based; conditions: in vivo; method in brief: as §2

| Compound | Activity_index [1] | Activity [2] | Activity [3] | Activity [4] | Activity_index [5] | Activity [6] | Activity [7] | Activity_index [8] | Activity [9] | Activity [10] | Activity [11] | Activity [12] | Rm [13] | Activity [14] | Activity [15] | Rm [16] | Activity_index [17] | Activity_index [18] | Activity [19] | Activity [20] | also measured |
| --- | --- | --- | --- | --- | --- | --- | --- | --- | --- | --- | --- | --- | --- | --- | --- | --- | --- | --- | --- | --- | --- |
| O=C(/C=C/c1ccccc1)N1CCC(O)CC1 | 0.9 | inactive | Non-toxic | Non-toxic | 1 | 72 | 76 | 1 | 22 | inactive | 19 | 70 | 2.579 | 9 | 5 | 0.18 | 0.5 | 0.8 | inactive | inactive | Activity [21]: 70; Rm [22]: -0.48; Activity [23]: 6; Activity [24]: inactive; Activity [25]: 20; Activity [26]: 22; Rm [27]: -0.23; Activity [28]: 8; Activity [29]: 68; Activity_index [30]: 0.9; Activity_index [31]: 0.9; Activity_index [32]: 0.6 |
| CC(O)CNC(=O)/C=C/c1ccccc1 (racemic) | 1 | inactive | Non-toxic | Non-toxic | 0.9 | 65 | 67 | 1.1 | 21 | inactive | 22 | 68 | 1.512 | 12 | 14 | 0.02 | 1.4 | 1.4 | inactive | inactive | Activity [21]: 73; Rm [22]: -0.58; Activity [33]: Active; Activity [23]: 13; Activity [24]: inactive; Activity [25]: 24; Activity [26]: 26; Rm [27]: -0.33; Activity [28]: 14; Activity [29]: 70; Activity [34]: Non-toxic; Activity_index [30]: 0.9; Activity_index [31]: 0.8; Activity_index [32]: 1.3 |
| CCC(O)CNC(=O)/C=C/c1ccccc1 (racemic) | 1.1 | inactive | Non-toxic | Non-toxic | 0.7 | 60 | 62 | 0.9 | 17 | inactive | 20 | 60 | 1.937 | 5 | 6 | 0.19 | 0.6 | 0.7 | inactive | inactive | Activity [21]: 72; Rm [22]: -0.52; Activity [33]: Active; Activity [23]: 14; Activity [24]: inactive; Activity [25]: 25; Activity [26]: 19; Rm [27]: -0.25; Activity [28]: 7; Activity [29]: 64; Activity [34]: Non-toxic; Activity_index [30]: 0.8; Activity_index [31]: 0.8; Activity_index [32]: 1.4 |
| CC(C)C(CO)NC(=O)/C=C/c1ccccc1 (racemic) | 0.7 | inactive | Non-toxic | Non-toxic | 0.8 | 79 | 80 | 0.9 | 16 | inactive | 19 | 83 | 2.219 | 6 | 7 | 0.31 | 0.7 | 0.7 | inactive | inactive | Activity [21]: 80; Rm [22]: -0.45; Activity [33]: Active; Activity [23]: 6; Activity [24]: inactive; Activity [25]: 15; Activity [26]: 20; Rm [27]: -0.16; Activity [28]: 7; Activity [29]: 75; Activity [34]: Non-toxic; Activity_index [30]: 1.1; Activity_index [31]: 1; Activity_index [32]: 0.6 |
| CC(CO)NC(=O)/C=C/c1ccccc1 (racemic) | 0.8 | inactive | Non-toxic | Non-toxic | 1 | 65 | 71 | 0.9 | 24 | inactive | 20 | 67 | 1.39 | 5 | 6 | -0.03 | 0.6 | 0.8 | inactive | inactive | Activity [21]: 67; Rm [22]: -0.6; Activity [33]: Active; Activity [23]: 6; Activity [24]: inactive; Activity [25]: 18; Activity [26]: 20; Rm [27]: -0.39; Activity [28]: 8; Activity [29]: 62; Activity [34]: Non-toxic; Activity_index [30]: 0.9; Activity_index [31]: 0.8; Activity_index [32]: 0.6 |
